Data taken from ChEMBL document CHEMBL6109036, “Azo derivatives of monoterpenes as anti-Helicobacter pylori agents: from synthesis to structure-based target investigation” (RSC Med Chem, 2025).
≈ marks a conversion by molar mass, not a printed value.

How the values were obtained:
Format in all cases: functional
Helicobacter pylori [1] = assay: Anti-bacterial activity against Helicobacter pylori Clinical isolate F1 measured after 72 hrs incubation by modified broth dilution method
Helicobacter pylori [2] = assay: Bactericidal activity against Helicobacter pylori Clinical isolate F1 measured after 72 hrs of incubation under microaerophilic conditions by modified broth dilution method; conditions: read-out: MBC99.9
Outline: (§1)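 H. pylori (NCTC 11637, F1, 23, F4). Wells with no visible growth in the MIC assay spotted (10 μL) onto Skirrow agar. Plates incubated 72 h at 37 °C, microaerophilic, 100% humidity. MBC = concentration killing 99.9% of the initial inoculum. Triplicate, on at least three different days.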

Helicobacter pylori [3] = assay: Anti-bacterial activity against Helicobacter pylori Clinical isolate 23 measured after 72 hrs incubation by modified broth dilution method
Helicobacter pylori [4] = assay: Bactericidal activity against Helicobacter pylori Clinical isolate 23 measured after 72 hrs of incubation under microaerophilic conditions by modified broth dilution method; conditions: read-out: MBC99.9; outline: as §1
Helicobacter pylori [5] = assay: Anti-bacterial activity against Helicobacter pylori NCTC 11637 measured after 72 hrs incubation by modified broth dilution method
Helicobacter pylori [6] = assay: Bactericidal activity against Helicobacter pylori NCTC 11637 measured after 72 hrs of incubation under microaerophilic conditions by modified broth dilution method; conditions: read-out: MBC99.9; outline: as §1
Helicobacter pylori [7] = assay: Anti-bacterial activity against Helicobacter pylori Clinical isolate F4 measured after 72 hrs incubation by modified broth dilution method
Helicobacter pylori [8] = assay: Bactericidal against Helicobacter pylori Clinical isolate F4 measured after 72 hrs of incubation under microaerophilic conditions by modified broth dilution method; conditions: read-out: MBC99.9; outline: as §1
Helicobacter pylori [9] = assay: Anti-bacterial activity against Helicobacter pylori measured after 72 hrs incubation by modified broth dilution method
Helicobacter pylori [10] = assay: Bactericidal against Helicobacter pylori measured after 72 hrs of incubation under microaerophilic conditions by modified broth dilution method; conditions: for MBC: Helicobacter pylori, read-out: MBC99.9
Outline: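 Wells with no visible growth in the MIC assay spotted (10 μL) onto Skirrow agar. Plates incubated 72 h at 37 °C, microaerophilic, 100% humidity. Triplicate, on at least three different days.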

SMILES	MIC (Helicobacter pylori [1]) [µg/mL]	MBC (Helicobacter pylori [2]) [µg/mL]	MIC (Helicobacter pylori [3]) [µg/mL]	MBC (Helicobacter pylori [4]) [µg/mL]	MIC (Helicobacter pylori [5]) [µg/mL]	MBC (Helicobacter pylori [6]) [µg/mL]	MIC (Helicobacter pylori [7]) [µg/mL]	MBC (Helicobacter pylori [8]) [µg/mL]	MIC50 (Helicobacter pylori [9]) [µg/mL]	MIC90 (Helicobacter pylori [9]) [µg/mL]	MBC90 (Helicobacter pylori [10]) [µg/mL]	MBC (Helicobacter pylori [10]) [µg/mL]
COc1cc(C)c(/N=N/c2ccc([N+](=O)[O-])cc2)cc1C(C)C	> 128	> 128	> 128	> 128	> 128	> 128	> 128	> 128	> 128	> 128	>128	–
COc1cccc(C=O)c1O	4 (≈ 26.3 µM)	4 (≈ 26.3 µM)	16 (≈ 105 µM)	16 (≈ 105 µM)	8 (≈ 52.6 µM)	16 (≈ 105 µM)	8 (≈ 52.6 µM)	8 (≈ 52.6 µM)	8 (≈ 52.6 µM)	16 (≈ 105 µM)	–	16 (≈ 105 µM)
C=CCc1ccc(O)c(OC)c1 [EUGENOL]	64 (≈ 390 µM)	128 (≈ 780 µM)	64 (≈ 390 µM)	64 (≈ 390 µM)	32 (≈ 195 µM)	64 (≈ 390 µM)	64 (≈ 390 µM)	64 (≈ 390 µM)	64 (≈ 390 µM)	64 (≈ 390 µM)	64 (≈ 390 µM)	–
Cc1ccccc1/N=N/c1cc(C(C)C)c(O)c(/N=N/c2ccccc2C)c1C	128 (≈ 331 µM)	> 128	128 (≈ 331 µM)	> 128	> 128	> 128	128 (≈ 331 µM)	> 128	128 (≈ 331 µM)	> 128	>128	–
Cc1cc(/N=N/c2ccc(Br)cc2)c(C(C)C)c(/N=N/c2ccc(Br)cc2)c1O	> 128	> 128	> 128	> 128	128 (≈ 248 µM)	128 (≈ 248 µM)	> 128	> 128	> 128	> 128	>128	–
Cc1c(/N=N/c2ccccc2Cl)cc(C(C)C)c(O)c1/N=N/c1ccccc1Cl	128 (≈ 300 µM)	> 128	128 (≈ 300 µM)	> 128	> 128	> 128	128 (≈ 300 µM)	> 128	128 (≈ 300 µM)	> 128	>128	–
CC1(C)S[C@@H]2[C@H](NC(=O)[C@H](N)c3ccc(O)cc3)C(=O)N2[C@H]1C(=O)O [AMOXICILLIN]	0.064 (≈ 0.175 µM)	0.064 (≈ 0.175 µM)	0.016 (≈ 0.0438 µM)	0.016 (≈ 0.0438 µM)	0.016 (≈ 0.0438 µM)	0.016 (≈ 0.0438 µM)	0.064 (≈ 0.175 µM)	0.064 (≈ 0.175 µM)	0.016 (≈ 0.0438 µM)	0.064 (≈ 0.175 µM)	0.064 (≈ 0.175 µM)	–
Cc1cc(/N=N/c2ccccc2Cl)c(C(C)C)c(/N=N/c2ccccc2Cl)c1O	64 (≈ 150 µM)	> 128	128 (≈ 300 µM)	> 128	128 (≈ 300 µM)	128 (≈ 300 µM)	128 (≈ 300 µM)	> 128	128 (≈ 300 µM)	128 (≈ 300 µM)	>128	–
COc1ccc(/N=N/c2cc(C(C)C)c(O)c(/N=N/c3ccc(OC)cc3)c2C)cc1	128 (≈ 306 µM)	> 128	128 (≈ 306 µM)	> 128	> 128	> 128	128 (≈ 306 µM)	> 128	128 (≈ 306 µM)	> 128	>128	–
COc1cc(C=O)cc(/N=N/c2ccc(C)cc2)c1O	2 (≈ 7.4 µM)	2 (≈ 7.4 µM)	8 (≈ 29.6 µM)	8 (≈ 29.6 µM)	4 (≈ 14.8 µM)	4 (≈ 14.8 µM)	8 (≈ 29.6 µM)	8 (≈ 29.6 µM)	4 (≈ 14.8 µM)	8 (≈ 29.6 µM)	8 (≈ 29.6 µM)	–
C/C=C/c1ccc(O)c(OC)c1	32 (≈ 195 µM)	32 (≈ 195 µM)	32 (≈ 195 µM)	32 (≈ 195 µM)	32 (≈ 195 µM)	32 (≈ 195 µM)	32 (≈ 195 µM)	32 (≈ 195 µM)	32 (≈ 195 µM)	32 (≈ 195 µM)	–	32 (≈ 195 µM)
